Measured values reported in ChEMBL document CHEMBL1142936, “Library synthesis and screening: 2,4-diphenylthiazoles and 2,4-diphenyloxazoles as potential novel prion disease therapeutics” (2007).

Key:
[1] = biological target: Major prion protein (Homo sapiens) (UniProt P04156); assay: Binding affinity at human PrPC at 40 uM by SPR assay
[2] = biological target: Major prion protein (Mus musculus) (UniProt P04925); assay: Binding affinity at mouse PrPC at 40 uM by SPR assay
[3] = Inhibition of PrPSc formation in mouse SMB cells at 2.5 uM after 5 days […] relative to control; format: functional; settings: 120 h
In short: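 Scrapie-infected SMB mouse cells seeded at 3 × 10⁴ per well, attached 24 h, then exposed 5 days to compound. DMSO stocks were 400× final, diluted 20-fold into Hank's salt solution, then 20-fold into medium. Lysates were dot-blotted at about 30-40 µg protein, guanidine thiocyanate treated, and probed with anti-PrP 6H4 with ECL detection. PrP^Sc was expressed relative to untreated control, as the mean of triplicates with standard deviation.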

Major prion protein (Mus musculus), sequence (P04925 whole entry): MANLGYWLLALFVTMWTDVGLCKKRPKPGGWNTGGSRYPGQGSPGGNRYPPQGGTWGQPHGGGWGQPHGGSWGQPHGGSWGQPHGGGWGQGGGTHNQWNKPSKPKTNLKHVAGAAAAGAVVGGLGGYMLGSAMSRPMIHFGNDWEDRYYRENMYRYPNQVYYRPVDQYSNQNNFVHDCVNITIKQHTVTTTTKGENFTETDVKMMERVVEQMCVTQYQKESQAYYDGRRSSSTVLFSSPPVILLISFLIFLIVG

O=C(Nc1sc(-c2ccccc2)nc1-c1ccccc1)c1ccno1
RUmax [1]: 0%
RUmax [2]: 0%

O=C(Nc1sc(-c2ccccc2)nc1-c1ccccc1)c1ccccc1
RUmax [1]: 0%
RUmax [2]: 0%

O=C(Nc1oc(-c2ccccc2)nc1-c1ccccc1)c1cccnc1
RUmax [1]: 37.3%
RUmax [2]: 40%

O=C(Nc1sc(-c2ccccc2)nc1-c1ccccc1)c1ccco1
RUmax [1]: 6.5%
RUmax [2]: 8.4%

O=C(Nc1oc(-c2ccccc2)nc1-c1ccccc1)c1ccncc1
RUmax [1]: 0%
RUmax [2]: 0%

O=C(Nc1oc(-c2ccccc2)nc1-c1ccccc1)c1ccco1
RUmax [1]: 3.8%
RUmax [2]: 0%

O=C(Nc1sc(-c2ccccc2)nc1-c1ccccc1)c1cccc(C(F)(F)F)c1
RUmax [1]: 65%
RUmax [2]: 0%

O=C(Nc1sc(-c2ccccc2)nc1-c1ccccc1)c1ccc([N+](=O)[O-])o1
RUmax [1]: 0%
RUmax [2]: 0%

O=C(Nc1oc(-c2ccccc2)nc1-c1ccccc1)c1ccno1
RUmax [1]: 18.3%
RUmax [2]: 21.7%

O=C(Nc1sc(-c2ccccc2)nc1-c1ccccc1)c1ccncc1
RUmax [1]: 5%
RUmax [2]: 8.5%

O=C(Nc1oc(-c2ccccc2)nc1-c1ccccc1)c1ccc2ccccc2n1
RUmax [1]: 0%
RUmax [2]: 0%

Cc1ccc(C(=O)Nc2sc(-c3ccccc3)nc2-c2ccccc2)s1
RUmax [1]: 19.8%
RUmax [2]: 0%

O=C(Nc1oc(-c2ccccc2)nc1-c1ccccc1)c1ccc(F)cc1
RUmax [1]: 0%
RUmax [2]: 0%

O=C(Nc1oc(-c2ccccc2)nc1-c1ccccc1)C(F)(F)F
inhibition at 2.5 µM [3]: 35.1%
RUmax [1]: 13.7%
RUmax [2]: 22%

O=C(Nc1oc(-c2ccccc2)nc1-c1ccccc1)c1ccc([N+](=O)[O-])o1
RUmax [1]: 0%
RUmax [2]: 0%

O=C(Nc1sc(-c2ccccc2)nc1-c1ccccc1)c1ccccc1C(F)(F)F
RUmax [1]: 0%
RUmax [2]: 0%

O=C(Nc1oc(-c2ccccc2)nc1-c1ccccc1)c1cc2ccccc2s1
RUmax [1]: 48%
RUmax [2]: 59.6%

O=C(Nc1sc(-c2ccccc2)nc1-c1ccccc1)C(F)(F)F
inhibition at 2.5 µM [3]: 13.7%
RUmax [1]: 9.5%
RUmax [2]: 18.7%

O=C(Nc1sc(-c2ccccc2)nc1-c1ccccc1)c1nc2ccccc2s1
RUmax [1]: 40.1%
RUmax [2]: 0%

O=C(Nc1sc(-c2ccccc2)nc1-c1ccccc1)c1cccnc1
RUmax [1]: 0%
RUmax [2]: 0%

O=C(Nc1oc(-c2ccccc2)nc1-c1ccccc1)c1ccc(C(F)(F)F)cc1
RUmax [1]: 0%
RUmax [2]: 0%

O=C(Nc1oc(-c2ccccc2)nc1-c1ccccc1)C1CC1
RUmax [1]: 0%
RUmax [2]: 0%

CC(C)(C)OC(=O)Nc1oc(-c2ccccc2)nc1-c1ccccc1
RUmax [1]: 11.3%
RUmax [2]: 10.6%

COc1ccc(C(=O)Nc2oc(-c3ccccc3)nc2-c2ccccc2)cc1
RUmax [1]: 0%
RUmax [2]: 0%

O=C(Nc1sc(-c2ccccc2)nc1-c1ccccc1)C1CC1
RUmax [1]: 0%
RUmax [2]: 0%

O=C(Nc1sc(-c2ccccc2)nc1-c1ccccc1)c1ccc(C(F)(F)F)cc1
RUmax [1]: 0%
RUmax [2]: 0%

O=C(Nc1oc(-c2ccccc2)nc1-c1ccccc1)c1cc2ccccc2o1
RUmax [1]: 48.9%
RUmax [2]: 58%

CCCC(CCC)C(=O)Nc1sc(-c2ccccc2)nc1-c1ccccc1
RUmax [1]: 0%
RUmax [2]: 0%

O=C(Nc1sc(-c2ccccc2)nc1-c1ccccc1)c1cc2ccccc2s1
RUmax [1]: 21.1%
RUmax [2]: 0%

O=C(Nc1oc(-c2ccccc2)nc1-c1ccccc1)c1cccs1
RUmax [1]: 27.5%
RUmax [2]: 37.4%
